Measured values from ChEMBL document CHEMBL1131103, “Synthesis and biological evaluation of 2-acyl analogues of paclitaxel (Taxol)” (J Med Chem, 1998).

How the values were obtained:
[1] = tested on: Burkitts lymphoma cell; assay: Cytotoxic activity against was measured human Burkitt lymphoma cell lines.; type: functional, cell-based
How it was run: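 CA46 Burkitt lymphoma cells in 5.0-mL suspension culture, counted after 24 h at 37 °C under 5% CO₂. IC₅₀ = drug concentration halving the increase in cell number. Highest concentration 100 nM. At least two independent experiments.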

[2] = organism: Bos taurus; assay: Polymerizing activity of tubulin in glutamate against bovine brain tubulin homogenate was measured at 0.4 M concentrations; type: functional
How it was run: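 Purified, electrophoretically homogeneous bovine brain tubulin assembled at room temperature without GTP or Mg²⁺ in 0.4 M monosodium glutamate (from 2 M stock, pH 6.6). Polymer pelleted by centrifugation. IC₅₀ = drug concentration lowering supernatant protein by 50% versus no-drug control. Up to 40 µM. At least three independent experiments, or at least two where IC₅₀ exceeded 40 µM.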

[3] = organism: Bos taurus; assay: Polymerizing activity of tubulin in glutamate against bovine brain tubulin homogenate was measured at 0.8M concentrations; type: functional
How it was run: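 Bovine brain tubulin, purified to electrophoretic homogeneity, in 0.8 M monosodium glutamate (from 2 M stock, pH 6.6), room temperature, no GTP. Polymer removed by centrifugation. IC₅₀ = concentration reducing supernatant protein by 50% relative to drug-free control. Maximum 40 µM. At least three independent experiments, or at least two for IC₅₀ over 40 µM.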

[4] = tested on: Panel colon (Carcinoma cell lines); assay: Cytotoxic activity was measured against human colon carcinoma cell lines; type: functional, cell-based
How it was run: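 HCT116 colon carcinoma monolayers in 96-well plates, 48 h at 37 °C under 5% CO₂. Cell protein measured. IC₅₀ = concentration giving 50% inhibition of the increase in cell protein.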

[5] = organism: Bos taurus; assay: Polymerizing activity of microtubule protein against the twice cycled microtubule protein; type: functional
How it was run: (§1)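 Twice-cycled microtubule protein, stored in liquid nitrogen, at 1.0 mg/mL final in 0.1 M MES, 1 mM EGTA, 0.5 mM MgCl₂, pH 6.6, 37 °C, no GTP. Compound at 2.5, 5.0 and 10 µM. Absorbance read every 10 s and initial linear slopes taken. EC0.01 = interpolated concentration giving an initial slope of 0.01 A unit/min.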

[6] = tested on: Panel ovarian (Carcinoma cell lines); assay: Cytotoxic activity was measured against human Ovarian carcinoma cell lines; type: functional, cell-based
How it was run: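 Ovarian carcinoma line 1A9, a subclone of A2780, grown as monolayers in 96-well plates for 96 h at 37 °C, 5% CO₂. Cell protein quantitated (Skehan method). IC₅₀ = concentration inhibiting the increase in cell protein by 50%.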

[7] = tested on: ptx-10/22; assay: Relative resistance was measured against human paclitaxel-resistant cell lines; type: functional, cell-based; settings: 1A9(PTX22)
[8] = organism: Bos taurus; assay: Polymerizing activity of microtubule protein.; type: functional; how it was run: as §1

| IC50 [2] | IC50 [3] | Compound | IC50 [1] | IC50 [4] | EC0.01 (relative to paclitaxel) [5] | IC50 [6] | relative resistance [7] | EC0.01 (relative to paclitaxel) [8] |
| --- | --- | --- | --- | --- | --- | --- | --- | --- |
| > 1.7 relative to paclitaxel | 4 relative to paclitaxel | CC(=O)O[C@H]1C(=O)[C@@]2(C)[C@H]([C@H](OC(=O)c3cc(N=[N+]=[N-])cc(N=[N+]=[N-])c3)[C@]3(O)C[C@H](OC(=O)[C@H](O)[C@@H](NC(=O)c4ccccc4)c4ccccc4)C(C)=C1C3(C)C)[C@]1(OC(C)=O)CO[C@@H]1C[C@@H]2O | 1 relative to paclitaxel | 1.6 relative to paclitaxel | 0.67 | 1.3 relative to paclitaxel | 0.4 | – |
| > 1.7 relative to paclitaxel | 3.1 relative to paclitaxel | CC(=O)O[C@H]1C(=O)[C@@]2(C)[C@H]([C@H](OC(=O)c3ccc(F)c(F)c3)[C@]3(O)C[C@H](OC(=O)[C@H](O)[C@@H](NC(=O)c4ccccc4)c4ccccc4)C(C)=C1C3(C)C)[C@]1(OC(C)=O)CO[C@@H]1C[C@@H]2O | 0.33 relative to paclitaxel | 2.7 relative to paclitaxel | 2.2 | 3.4 relative to paclitaxel | 0.57 | – |
| > 1.7 relative to paclitaxel | 3.1 relative to paclitaxel | CC(=O)O[C@H]1C(=O)[C@@]2(C)[C@H]([C@H](OC(=O)c3cc(F)c(F)cc3F)[C@]3(O)C[C@H](OC(=O)[C@H](O)[C@@H](NC(=O)c4ccccc4)c4ccccc4)C(C)=C1C3(C)C)[C@]1(OC(C)=O)CO[C@@H]1C[C@@H]2O | 1 relative to paclitaxel | 1.9 relative to paclitaxel | 1.5 | 3.1 relative to paclitaxel | 0.48 | – |
| > 1.7 relative to paclitaxel | > 8.9 relative to paclitaxel | CC(=O)O[C@H]1C(=O)[C@@]2(C)[C@H]([C@H](OC(=O)c3cccc(OC(C)C)c3)[C@]3(O)C[C@H](OC(=O)[C@H](O)[C@@H](NC(=O)c4ccccc4)c4ccccc4)C(C)=C1C3(C)C)[C@]1(OC(C)=O)CO[C@@H]1C[C@@H]2O | 1.3 relative to paclitaxel | 17 relative to paclitaxel | > 140 | 15 relative to paclitaxel | 0.29 | – |
| > 1.7 relative to paclitaxel | 4.7 relative to paclitaxel | CC(=O)O[C@H]1C(=O)[C@@]2(C)[C@H]([C@H](OC(=O)c3cc(F)c(F)c(F)c3)[C@]3(O)C[C@H](OC(=O)[C@H](O)[C@@H](NC(=O)c4ccccc4)c4ccccc4)C(C)=C1C3(C)C)[C@]1(OC(C)=O)CO[C@@H]1C[C@@H]2O | 1.3 relative to paclitaxel | 3.4 relative to paclitaxel | 1.8 | 3.2 relative to paclitaxel | 0.62 | – |
| 1.4 relative to paclitaxel | 1.2 relative to paclitaxel | CCOc1cccc(C(=O)O[C@H]2[C@@H]3[C@]4(OC(C)=O)CO[C@@H]4C[C@H](O)[C@@]3(C)C(=O)[C@H](OC(C)=O)C3=C(C)[C@@H](OC(=O)[C@H](O)[C@@H](NC(=O)c4ccccc4)c4ccccc4)C[C@]2(O)C3(C)C)c1 | 1 relative to paclitaxel | 1.6 relative to paclitaxel | – | 1.7 relative to paclitaxel | 0.37 | 1.1 |
| > 1.7 relative to paclitaxel | 1.2 relative to paclitaxel | COc1ccccc1C(=O)O[C@H]1[C@@H]2[C@]3(OC(C)=O)CO[C@@H]3C[C@H](O)[C@@]2(C)C(=O)[C@H](OC(C)=O)C2=C(C)[C@@H](OC(=O)[C@H](O)[C@@H](NC(=O)c3ccccc3)c3ccccc3)C[C@]1(O)C2(C)C | 0.67 relative to paclitaxel | 1.9 relative to paclitaxel | 1.5 | 1.4 relative to paclitaxel | 0.95 | – |

| Compound | IC50 [2] | IC50 [3] | IC50 [1] | IC50 [4] | EC0.01 (relative to paclitaxel) [5] | IC50 [6] | relative resistance [7] | EC0.01 (relative to paclitaxel) [8] |
| --- | --- | --- | --- | --- | --- | --- | --- | --- |
| CC(=O)O[C@H]1C(=O)[C@@]2(C)[C@H]([C@H](OC(=O)c3cccc([N+](=O)[O-])c3)[C@]3(O)C[C@H](OC(=O)[C@H](O)[C@@H](NC(=O)c4ccccc4)c4ccccc4)C(C)=C1C3(C)C)[C@]1(OC(C)=O)CO[C@@H]1C[C@@H]2O | > 1.7 relative to paclitaxel | 1.6 relative to paclitaxel | 1 relative to paclitaxel | 0.88 relative to paclitaxel | 0.69 | 1.3 relative to paclitaxel | 0.76 | – |
| CC(=O)O[C@H]1C(=O)[C@@]2(C)[C@H]([C@H](OC(=O)c3cccc(I)c3)[C@]3(O)C[C@H](OC(=O)[C@H](O)[C@@H](NC(=O)c4ccccc4)c4ccccc4)C(C)=C1C3(C)C)[C@]1(OC(C)=O)CO[C@@H]1C[C@@H]2O | > 1.7 relative to paclitaxel | 3.1 relative to paclitaxel | 2.3 relative to paclitaxel | 0.85 relative to paclitaxel | 0.79 | 1.6 relative to paclitaxel | 0.35 | – |
